Assay results as given in ChEMBL document CHEMBL3243931, “Dihydroretinoic acids and their derivatives. Synthesis and biological activity” (1977).
Calls of active or inactive are those of the source. The calls are words filed in the database; no cut-off is given here.

How the values were obtained:
Mus musculus [1] = species on record: Mus musculus; assay: Increase in DNA content in mouse epidermal cells; assay type: functional, cell-based
How it was run: (§1)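 Mouse skin epidermal cell cultures with retinoid added to the medium from Me2SO stock (final Me2SO ≤1.0%); controls given equivalent Me2SO; increase in DNA or protein content measured relative to cultures without retinoid.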

Hamster [2] = assay: Reversal of keratinized lesions in vitamin A deficient hamster tracheal organ culture assessed as cultures with keratin and keratohyaline granules at 0.1 uM after 7 days (reference value: 93%); assay type: functional, Cricetinae, Trachea
Mus musculus [3] = species on record: Mus musculus; assay: Increase in protein content in mouse epidermal cells; assay type: functional, cell-based; how it was run: as §1
[4] = Increase in RNA content in mouse epidermal cells at 10 nM after 3 days; assay type: functional
How it was run: (§2)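 Mouse skin epidermal cell cultures grown 3 days with retinoid added from Me2SO stock (final Me2SO ≤1.0%); controls received equivalent Me2SO and no retinoid. RNA measured; value is percentage increase over control cultures; 6–9 cultures per concentration.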

[5] = Increase in RNA content in mouse epidermal cells at 1 nM after 3 days; assay type: functional; how it was run: as §2
Hamster [6] = assay: Reversal of keratinized lesions in vitamin A deficient hamster tracheal organ culture assessed as cultures with keratin and keratohyaline granules at 10 nM after 7 days (reference value: 93%); assay type: functional, Cricetinae, Trachea
Mus musculus [7] = assay: Activity against chemically-induced skin papillomas in Swiss albino mouse assessed as change in total papilloma diameter at 80 mg/kg/day, ip administered five times per week for 2 weeks measured on day 14; assay type: functional; settings: route intraperitoneal
[8] = Increase in RNA content in mouse epidermal cells at 1 uM after 3 days; assay type: functional; how it was run: as §2
[9] = Increase in RNA content in mouse epidermal cells at 0.1 uM after 3 days; assay type: functional; how it was run: as §2
Mus musculus [10] = assay: Activity against chemically-induced skin papillomas in Swiss albino mouse assessed as change in total papilloma diameter at 160 mg/kg/day, ip administered five times per week for 2 weeks measured on day 14; assay type: functional; settings: route intraperitoneal
Mus musculus [11] = assay: Activity against chemically-induced skin papillomas in Swiss albino mouse assessed as change in total papilloma diameter at 10 mg/kg/day, ip administered five times per week for 2 weeks measured on day 14; assay type: functional; settings: route intraperitoneal
Hamster [12] = assay: Reversal of keratinized lesions in vitamin A deficient hamster tracheal organ culture assessed as cultures with keratin and keratohyaline granules at 1 nM after 7 days (reference value: 93%); assay type: functional, Cricetinae, Trachea
Hamster [13] = assay: Reversal of keratinized lesions in vitamin A deficient hamster tracheal organ culture assessed as cultures with keratin and keratohyaline granules at 1 uM after 7 days (reference value: 93%); assay type: functional, Cricetinae, Trachea
[14] = Increase in RNA content in mouse epidermal cells at 0.1 nM after 3 days; assay type: functional; how it was run: as §2
Mus musculus [15] = assay: Activity against chemically-induced skin papillomas in Swiss albino mouse assessed as change in total papilloma diameter at 40 mg/kg/day, ip administered five times per week for 2 weeks measured on day 14; assay type: functional; settings: route intraperitoneal

Row | Compound | Cultures with keratinized lesions (Hamster [2]) [%] | Activity [4] [%] | Activity [5] [%] | Activity (Hamster [6]) [%] | Activity (Mus musculus [7]) [%] | Activity [8] [%] | Activity [9] [%] | further results
1 | COC(=O)/C=C(\C)CC/C=C(C)/C=C/C1=C(C)CCCC1(C)C | 24 | 9 | 3 | 83 | -13 | 21 | 5 | Activity (Mus musculus [1]): Active; Activity (Mus musculus [3]): Active
2 | COC(=O)/C=C(C)/C=C/C=C(\C)CCc1c(C)cc(OC)c(Cl)c1C | – | – | – | – | 1 | – | – | –
3 | CCOC(=O)/C=C(C)/C=C/C=C(C)/C=C/C1=C(C)CCCC1(C)C | 0 | 57 | 23 | 0 | -47 | 123 | 102 | –
4 | COC(=O)/C=C(\C)CC/C=C(C)/C=C/c1c(C)cc(OC)c(Cl)c1C | – | – | – | – | 29 | – | – | –
5 | CCOC(=O)CC(C)/C=C/C=C(C)/C=C/C1=C(C)CCCC1(C)C (stereo not drawn) | 12 | 12 | 12 | 83 | – | 69 | 13 | Activity (Mus musculus [1]): Active; Activity (Mus musculus [10]): -14%; Activity (Mus musculus [3]): Active
6 | CC(/C=C/C1C(C)CCCC1(C)C)=C\C=C\C(C)=C\C(=O)O (stereo not drawn) | 0 | – | – | 0 | – | – | – | Activity (Mus musculus [11]): -9%; Activity (Hamster [12]): 6%
7 | CC1=C(CC/C(C)=C/C=C/C(C)=C/C(=O)O)C(C)(C)CCC1 | 0 | 82 | 1 | 25 | -33 | 106 | 115 | Activity (Mus musculus [1]): Active; Activity (Mus musculus [3]): Active
8 | CC1=C(/C=C/C(C)C/C=C/C(C)=C/C(=O)O)C(C)(C)CCC1 (racemic) | 52 | 28 | 3 | 96 | – | 118 | 29 | Activity (Mus musculus [1]): Active; Activity (Mus musculus [3]): Active
9 | COC(=O)/C=C(C)/C=C/C=C(\C)CCc1c(C)cc(N(C)C)cc1C | – | – | – | – | 20 | – | – | –
10 | CC1=C(CC/C(C)=C/C=C/C(C)=C\C(=O)O)C(C)(C)CCC1 | – | – | – | – | -28 | – | – | –
11 | COc1cc(C)c(/C=C/C(C)=C/CC/C(C)=C/C(=O)O)c(C)c1C | 44 | – | – | 86 | -17 | – | – | Activity (Mus musculus [10]): -66%; Activity (Hamster [13]): 0%
12 | CC1=C(/C=C/C(C)=C/C=C/C(C)=C/C(=O)O)C(C)(C)CCC1 [TRETINOIN] | 0 | 100 | 68 | 3 | – | – | – | Activity [14]: 19%; Activity (Hamster [12]): 0%; Activity (Mus musculus [15]): -55%
13 | COc1cc(C)c(/C=C/C(C)=C/C=C/C(C)=C/C(=O)O)c(C)c1C [ACITRETIN] | 0 | – | – | 35 | – | – | – | Activity (Mus musculus [11]): -43%; Activity (Hamster [12]): 100%; Activity (Hamster [13]): 0%
14 | COC(=O)/C=C(\C)CC/C=C(C)/C=C/c1c(C)cc(C)c(Cl)c1C | – | – | – | – | 29 | – | – | –
15 | COC(=O)/C=C(C)/C=C/C=C(C)/C=C/C1=C(C)CCCC1(C)C [RETINOIC ACID METHYL ESTER] | 0 | 25 | 8 | 0 | – | 126 | 75 | –
16 | COc1cc(C)c(CC/C(C)=C/C=C/C(C)=C/C(=O)O)c(C)c1C | 63 | – | – | 85 | -35 | – | – | Activity (Hamster [13]): 0%
